M5 PAM: human M5 muscarinic receptor positive allosteric modulators, primary screen, CHO-K1 cells, Fluo-8 calcium fluorescence. Muscarinic acetylcholine receptor M5 (Homo sapiens), P08912. CHO-K1 hM5, ACh EC20 PAM; 0% = ACh EC20, 100% = ACh EC100. activation, % at 3 µM. actives 0.3% (n = 360,000). AID 624038, 2012;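 active means activation above the run cutoff, the mean activation of all test compounds plus 3 SD, cut at about 18% in these data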
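System: CHO-K1 hM5 cells. Reagent: acetylcholine, EC20 level. Compound dosing: single dose, 3 µM nominal final test concentration. Timing: Post-acetylcholine fluorescence recording 140 s. Detection: Fluo-8 calcium fluorescence. Read-out: % activation, ACh-normalized. Benchmarks: ACh EC20 and EC100 wells. Repeats: singlicate, one well per test compound.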
CHRM4 antagonist: human M4 muscarinic receptor antagonists, primary screen, CHO cells, Fluo-8 calcium fluorescence; AID 624125, 2012; Muscarinic acetylcholine receptor M4 (Homo sapiens), P08173; CHO-hM4 cells, ACh EC80; inhibition, % at 3 µM; actives 0.73% (n = 360,000);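 active means inhibition above its plate's cutoff, the mean inhibition of sample wells plus 3 SD, cut at about 27% in these data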;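 further: 0% = acetylcholine EC80 with DMSO and 100% = DMSO without agonist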
Target sequence (P08173 whole entry, looked up): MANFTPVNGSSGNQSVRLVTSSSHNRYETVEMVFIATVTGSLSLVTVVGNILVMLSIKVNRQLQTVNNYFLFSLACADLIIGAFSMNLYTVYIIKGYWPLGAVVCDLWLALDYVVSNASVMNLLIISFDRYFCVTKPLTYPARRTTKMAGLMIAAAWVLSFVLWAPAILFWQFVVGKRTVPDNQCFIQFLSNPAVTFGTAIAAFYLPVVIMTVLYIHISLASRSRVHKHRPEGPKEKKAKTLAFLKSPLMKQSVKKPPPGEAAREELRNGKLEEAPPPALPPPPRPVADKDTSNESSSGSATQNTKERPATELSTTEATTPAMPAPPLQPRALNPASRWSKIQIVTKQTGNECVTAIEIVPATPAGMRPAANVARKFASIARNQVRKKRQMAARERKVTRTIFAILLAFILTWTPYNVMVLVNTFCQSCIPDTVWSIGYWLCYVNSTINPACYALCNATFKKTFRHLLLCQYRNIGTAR
M4 ag: human M4 muscarinic receptor agonists, primary screen, CHO-K1 cells, Fluo-8 calcium fluorescence | AID 624127, 2012 | Muscarinic acetylcholine receptor M4 (Homo sapiens), P08173 | actives 0.14% (n = 360,000) | activation, % at 3 µM | CHO-K1 hM4/Gqi5; vehicle 0%, full acetylcholine response 100%;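 active means activation above the run mean over all test wells plus 3 SD, cut at about 32% in these data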;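 further: peak over basal fluorescence ratio per well then scaled between controls; 0% = DMSO wells and 100% = acetylcholine at EC100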
CHRM5 agonist: human M5 muscarinic receptor agonists, primary screen, CHO-K1 cells, Fluo-8 calcium fluorescence; CHO-K1 hM5 cells; 0% DMSO wells, 100% maximal acetylcholine response; activation, % at 3 µM; actives 0.19% (n = 360,000); AID 624037, 2012;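 active means activation above the run's mean over test compounds plus 3 SD, cut at about 23% in these data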;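 further: signal is peak over basal fluorescence ratio across the kinetic read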
M5 antag: human M5 muscarinic receptor antagonists, primary screen, CHO cells, Fluo-8 calcium fluorescence; actives 0.59% (n = 360,000); inhibition, % at 3 µM; AID 624040, 2012; Muscarinic acetylcholine receptor M5 (Homo sapiens), P08912; CHO-hM5 cells, ACh EC80;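 active means inhibition above a per-plate cutoff, the mean of that plate's test compounds plus 3 SD, cut at about 27% in these data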;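 further: 0% = acetylcholine EC80 with DMSO and 100% = DMSO without agonist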
CHRM4 PAM: human M4 muscarinic receptor positive allosteric modulators, primary screen, CHO-K1 cells, Fluo-8 calcium fluorescence; Muscarinic acetylcholine receptor M4 (Homo sapiens), P08173; CHO-K1 hM4/Gqi5, ACh EC20; 0% = ACh EC20, 100% = maximal ACh; activation, % at 3 µM; actives 0.4% (n = 360,000); AID 624126, 2012;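 active means activation above its plate's cutoff, the mean activation of sample wells plus 3 SD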
* = called active by the depositor. Compounds with a hit are over-represented: about 1.8% of the library has one in this group of screens.

SMILES	M5 PAM	CHRM4 antagonist	M4 ag	CHRM5 agonist	M5 antag	CHRM4 PAM
O[C@H]1CN(CC2CCCCC2)[C@@H](c2ccc(Cl)cc2)C[C@@H]1n1cc(C2CC2)nn1	-2	3	1	4	-5	-1
Cc1ccc(S(=O)(=O)Nc2cccc3ncccc23)s1	-16	28*	2	-10	26	-2
Cc1ccc(N2C(=O)CCSC23C(=O)Nc2ccccc23)cc1 (stereo not given)	-9	27*	1	-7	7	-18
COCC(=O)N1C[C@H](C)[C@H](OC)CN(C)C(=O)c2cc(NC(=O)Nc3cccc(F)c3)ccc2OC[C@@H]1C	9	-10	3	0	-14	-1
CCCOc1ccc(C(C(=O)OCCN(CC)CC)c2ccccc2)cc1 (stereo not given)	-15	18	6	-10	55*	-14
CC(C)CC(NC(=O)c1ccccc1NC(=O)c1ccccc1)C(=O)O (stereo not given)	11	-11	1	0	-4	19
Nc1c(-c2ccc(Cl)cc2)cnn1-c1cccc([N+](=O)[O-])c1	-19	11	2	-6	33*	-10
COc1ccc2noc3c2c1C(=O)c1ccccc1-3	-17	36*	59*	51*	28*	-22
C#CCOCCOCCOCCNc1nc(N2CCN(C(=O)CCCCCCCCCCNC(=O)[C@H](CCCCN)n3cc(C)nn3)CC2)nc(N2CCN(C(=O)CCCCCCCCCCNC(=O)[C@@H]([C@H](C)O)n3cc(C)nn3)CC2)n1	0	2	22	-10	9	-4
CN1CCCC(CN2c3ccccc3Sc3ccccc32)C1 (stereo not given)	-19	86*	10	1	99*	-18
S=C1N(c2ccccc2)C(c2ccc(Cl)cc2)N2CCCN12 (stereo not given)	-43	42*	0	-11	25	-19
CCCCCCCC(O)CC(CC1CCCCC1)C(=O)NN (stereo not given)	13	15	1	-4	-4	34*
CC(=O)Nc1ccc(Nc2ncnc3c2cnn3-c2cccc(C)c2)cc1	4	0	0	0	-4	5
CC(C)n1c(=O)c2ccccc2n1Cc1cn(Cc2ccccc2)nn1	1	-3	0	1	0	-7
CCOC(=O)c1ccc(NC(=S)N2CCSC2c2ccc(Cl)cc2)cc1 (stereo not given)	8	28*	61*	35*	15	-3
Cc1ccc(S(=O)(=O)N(C)CC(=O)Nc2ccccc2N2CCCC2)cc1	-4	-3	6	-3	4	12
CC1CN(C(=O)COC(=O)Cc2c(F)cccc2Cl)CC(C)O1 (stereo not given)	3	-2	2	1	9	12
CCC(OC(=O)c1ccco1)C(=O)NCc1ccc(C)cc1 (stereo not given)	-5	9	0	-4	0	-6
COc1ccc(CC(=O)Nc2cccc(S(=O)(=O)N3CCCCCC3)c2)cc1OC	-19	11	14	9	32*	-11
COc1cccc(CNCCc2c[nH]c3ccccc23)c1OCc1ccccc1	-19	21	38*	8	29*	-20
O=C(CCC(=O)N1CCN(S(=O)(=O)c2ccc([N+](=O)[O-])cc2)CC1)N1CCOCC1	5	-14	1	-5	-9	2
COc1ccc(CN(C)C(=O)c2cnc(OC)cc2C(F)(F)F)c(OC)c1	-5	-7	6	1	3	-10
O=C(CCN1CCOCC1)N1c2ccccc2Sc2ccc(Cl)cc21	-17	57*	1	-7	95*	-19
COc1ccc(-[n+]2c(C)cc(/C=C3\Sc4ccccc4N3C)cc2C)cc1	-23	50*	10	6	48*	-23
CCN(CC)CC(=O)N1c2ccccc2Sc2ccccc21	-18	84*	1	-5	92*	-18
SMILES	M5 PAM	CHRM4 antagonist	M4 ag	CHRM5 agonist	M5 antag	CHRM4 PAM
CC(=O)NC12CC3CC(C1)CC(C(=O)Oc1ccc(N(C)S(=O)(=O)c4cc(C)ccc4C)cc1)(C3)C2	1	4	1	1	5	-7
O=C(c1ccc(CSc2nc3ccncc3[nH]2)cc1)N1CCN(c2cccc(Cl)c2)CC1	-19	10	19	6	35*	-12
CC(C)c1ccc(-c2nnc(SCC(=O)NC3CC3)n2C)cc1	30*	10	1	2	14	-4
Cc1ccnc2nc(C(=O)OCC(=O)NC3CCCC(C)C3C)nn12 (stereo not given)	-4	-9	2	1	5	21*
O=C(CSc1nc(O)cc(=O)[nH]1)N1CCOCC1	1	-8	-1	-2	8	-1
CC(=O)N1CCc2cc(S(=O)(=O)CCC(=O)NCCc3ccc(Cl)cc3)ccc21	-2	13	10	3	5	-8
OC(c1ccccc1)(C1CCCCC1)C(CN1CCOCC1)c1ccccc1 (stereo not given)	3	-14	2	-6	-6	5
Cc1ccc(CCN2CC(C(=O)NC3CCC(C)CC3)CC2=O)cc1 (stereo not given)	3	-8	1	0	-4	5
Cc1csc2c(N3CCN(C(=S)Nc4ccc(F)cc4F)CC3)ncnc12	-30	-18	15	5	29*	-34
Cc1cc(C)c(OCCOCCN2CCNCC2)c(C)c1	45*	-22	2	-8	-3	2
COC(=O)CCCCC(=O)OC	-5	3	2	1	6	6
CCOc1ccc(N(Cc2ccccc2F)C2=NC3CS(=O)(=O)CC3S2)cc1 (stereo not given)	-1	-10	0	1	-1	0
CCN(CC)CCCNc1nc2cc(OC)c(OC)cc2c2nc(-c3ccccc3)nn12	3	-4	2	-1	0	17*
CCN(CC)C(=O)c1ccc2nc([C@@H]3O[C@H](CO)[C@H](O)[C@H](O)[C@H]3O)[nH]c2c1	0	-4	1	0	-2	6

Source: PubChem BioAssay (The Scripps Research Institute Molecular Screening Center)
